PGC1a acetyl up – raises PGC1a acetylation signal in U2OS cells; U2OS PGC1a acetylation AlphaScreen, overnight; activation, % at 15.6 µM; 350,000 tested, 0.21% active; AID 651723;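 active = every replicate reaching activation of at least 50%, whatever the mean replicate activation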;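 note: hits raise the AlphaScreen acetylation signal above neutral controls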
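System: flag-PGC1a/GCN5 U2OS cells / Input: 7000 cells/well / Compound: single test concentration per compound / Incubation: overnight compound treatment, 37 °C / Technique: AlphaScreen on lysates with anti-acetyl-lysine antibody, acceptor and donor beads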
The depositor's hits bear a star. Shown is part of a subset that was picked to be rich in hits.

SMILES	PGC1a acetyl up
C/C(=N/NC(=O)CNC(=O)c1cccnc1)c1ccc([N+](=O)[O-])cc1	-43
CCc1nnc(N/N=C/c2ccccc2Cl)n1N	-72
COc1ccc(NC(=O)CN(C)C(=O)c2cnc(Cl)c(Cl)c2)cc1	-44
CC/C(CC(C)(C)c1ccccc1)=N\O	56*
Cc1cc(Sc2nnc(N)s2)c2ccccc2n1	59*
Cc1ccccc1OCC(=O)N/N=C/c1cc2ccccc2nc1Cl	59*
CCc1oc2c(C)c(O)ccc2c(=O)c1-c1ccc2ccccc2n1	-49
COC(=O)c1cccc(NC(=O)CSc2nnc(C)n2C)c1	-47
N#Cc1c(N)c(C(=O)c2ccccc2)n2ccccc12	-49
COc1cc(CC(=O)OC2CCOC2=O)cc(OC)c1OC (stereo unspecified)	57*
CC1CCCN(C(=O)Cc2ccc(F)cc2)C1 (stereo unspecified)	-75
CC(Oc1ccc2c3c(c(=O)oc2c1)CCC3)C(=O)N[C@@H](Cc1ccccc1)C(=O)O (stereo partly specified)	-75
Cc1ccc(N)cc1S(=O)(=O)N(C)C	-46
C[n+]1c2n(c3ccccc31)N=C(c1cc(C(C)(C)C)c(O)c(C(C)(C)C)c1)CS2	88*
COc1cccc(C(=O)/C=C/c2ccc(OCC#N)c(OC)c2)c1	183*
Cn1c(SCc2ccon2)nc2ccccc2c1=O	-49
COc1ccc(/C=C/c2cc(-c3ccc(C)cc3)o[n+]2C)cc1	121*
CC(=O)[C@H]1CC[C@H]2[C@@H]3CC=C4C[C@@H](OS(=O)(=O)O)CC[C@]4(C)[C@H]3CC[C@]12C	-47
CCOc1ccc(N2CC(C(=O)Nc3ccc(S(=O)(=O)NCC4CCCO4)cc3)CC2=O)cc1 (stereo unspecified)	-56
COc1cc(-c2cnc3c(NC=O)cc(-c4ccccc4Cl)cn23)cc(OC)c1OC	102*
COCC(=O)Nc1ccc2c(c1)OC[C@@H](C)N(CCc1ccccc1)C[C@H](C)[C@H](OC)CN(C)C2=O	-46
COc1ccc(C[C@@H]2OC3(C=CC(=O)C=C3)O[C@H]2Cc2ccc(OC)cc2)cc1	-90
C#CCN(C[C@@H]1[C@@H](OC(=O)NCc2ccccc2F)[C@@H](OC(=O)NCc2ccccc2F)Cn2c(=O)ccc(=O)n21)S(=O)(=O)c1ccc(C)cc1	-60
COc1ccc(NC(=O)C2(C)Cc3c(-c4cccc(NC(C)=O)c4)ccnc3O2)cn1 (stereo unspecified)	58*
COC(=O)[C@@]1(Cc2ccccc2CN=[N+]=[N-])N=C(c2ccc(OCCCO)cc2)O[C@H]1c1ccccc1	66*
SMILES	PGC1a acetyl up
COc1ccc(Oc2c(Cl)cnn(-c3ccc(F)cc3)c2=O)cc1	81*
O=C(NCc1cccnc1)/C(=C\c1ccc(-c2cccc(Cl)c2)o1)S(=O)(=O)c1ccccc1	76*
C#CCN1[C@H](/C=C/C2CC2)[C@H](Cc2ccccc2)OC(=O)[C@@H]1[C@@H]1N[C@@H](C(=O)OC)C(C)(C)S1	-46
O=C(N/N=C/C(Br)=C/c1ccccc1)c1cc(-c2ccco2)[nH]n1	143*
Nc1c(C(=O)c2ccccc2)sc2nsc(SCCN3CCCC3)c12	126*
CSc1cccc(N2CC(C(=O)NCCN3C(=O)S/C(=C\c4cccnc4)C3=O)CC2=O)c1 (stereo unspecified)	-75
COc1ccc(C)cc1NC(=O)C1CCCN(S(=O)(=O)c2cccs2)C1 (stereo unspecified)	-44
Fc1cccc(CN2C[C@@H]3N[C@H](C2)C3c2ccc(/C=C/c3ccccc3)cc2)c1 (stereo partly specified)	66*
O=C(O)CCCC(=O)Nc1ccc(Br)cc1C(=O)O	50*
CC(=O)c1ccc(NC(=O)CSCC(=O)Nc2ccc3ccccc3c2)cc1	-56
COCCCNC(=O)c1ccc(Cn2c(=O)c3ccccc3n(Cc3ccccc3C)c2=O)cc1	-52
O=C(Nc1ccc(F)cc1)N1CC(=O)N2[C@@H](CO)[C@H](c3ccc(Br)cc3)[C@@H]2C1	-55
CCN1CCN(c2cc(C)c3cc(NC(=O)c4ccc(Br)o4)ccc3n2)CC1	53*
CS(=O)(=O)c1ncc(Cl)c(C(=O)Nc2ccc(N3CCOCC3)cc2)n1	81*
Brc1ccc(N/N=C(/N=Nc2nn[nH]n2)c2ccccc2)cc1	-97
Cc1cc(C)c2nc(N3CCCC(C(=O)N4CCC(C(N)=O)CC4)C3)sc2c1 (stereo unspecified)	-40
COc1ccc(NC(=O)N[C@@H]2CC[C@H](CCn3cc(-c4ccccc4F)nn3)O[C@H]2CO)cc1	-62
C[C@H](CO)N1C[C@H](C)[C@@H](CN(C)Cc2cccnc2)Oc2cc(C#CC3CCCCC3)ccc2S1(=O)=O	-49
O=C(COC(=O)C1CC2CCCC(C1)C2=O)Nc1ccc(F)c(Cl)c1 (stereo unspecified)	-48
COc1cc2nc(SCc3c(C)noc3C)n(CCC3=CCCCC3)c(=O)c2cc1OC	-48
CCOC(=O)/C(C#N)=N/Nc1ccc(S(=O)(=O)Nc2cc(OC)nc(OC)n2)cc1	-52
CCc1ccc(NC(=O)C2CC=CCC2C(=O)O)cc1 (stereo unspecified)	82*
COc1cc(Cl)c(S(=O)(=O)N2CC(C)OC(C)C2)cc1Cl (stereo unspecified)	89*
O=C1C2C3CCC(C3)C2C(=O)N1CNc1ccc(F)cc1 (stereo unspecified)	-47
CCOC(=O)C(NC(=O)c1ccccc1OCC)(Nc1ncccn1)C(F)(F)F (stereo unspecified)	70*
SMILES	PGC1a acetyl up
N#C[C@H]1[C@H](c2ccc(C#CC3CCCC3)cc2)[C@H](CO)N1C(=O)Cc1ccccn1	-59
CCC(=O)N1C[C@H](C)[C@H](OC)CN(C)C(=O)c2cc(NC(=O)c3cnccn3)ccc2OC[C@@H]1C	-41
COC(=O)Nc1ccc(S(=O)(=O)N(CCO)CC(F)(F)C(F)F)cc1	62*
Cc1ccccc1S(=O)(=O)N[C@@H]1CC[C@@H](CCn2cc(Cc3ccccc3)nn2)O[C@H]1CO	-61
CCCNC(=O)c1ccc(COc2ccc(Cl)cc2)o1	-48
COc1ccc(-c2onc(C)c2-c2ccc(C(=O)OC(C)C)o2)c(O)c1	-74
COc1cccc(C(=O)N/N=C/C(Br)=C/c2ccccc2)c1	101*
COC1=CC(=O)C=C(OC)C1=O	107*
O=C(NC1CCCCC1)C(c1ccc2ncccc2c1)N(Cc1ccc2c(c1)OCO2)C(=O)c1ccc2c(c1)OCCO2 (stereo unspecified)	-96
COc1ccc(CN(C)C[C@H]2Oc3ccc(NC(=O)Cc4cn(C)c5ccccc45)cc3CC(=O)N([C@@H](C)CO)C[C@@H]2C)cc1	-41
COc1ccc(N(C)S(=O)(=O)c2cccc(C(=O)Nc3ccc(-n4cnnn4)cc3)c2)cc1	67*
O=C(C[C@H]1C=C[C@H](NC(=O)Nc2ccc(C(F)(F)F)cc2)[C@@H](CO)O1)NCc1ccccn1	-43
Cc1ccc(S(=O)(=O)N(C)C[C@@H]2OCCCC[C@H](C)Oc3ccc(NS(C)(=O)=O)cc3C(=O)N([C@@H](C)CO)C[C@@H]2C)cc1	-42
O=C(CCNC(=O)C1CCN(S(=O)(=O)c2ccc(F)cc2)CC1)NCc1ccccc1Cl	64*
O=C(Cn1ncc(Cl)c(Cl)c1=O)NCC1CCCCC1	151*
C[C@@H]1CN([C@H](C)CO)C(=O)c2cc(NC(=O)Cc3cn(C)c4ccccc34)ccc2O[C@@H]1CN(C)C(=O)Nc1ccccc1	-108
C[C@H]1CN([C@@H](C)CO)C(=O)CCCn2nncc2CO[C@@H]1CN(C)C(=O)Nc1ccccc1	-50
N#CC1=C(N)Oc2c(ccc3ccccc23)C1c1ccsc1 (stereo unspecified)	57*
CC(=O)N(Cc1ccc(F)cc1)C1=C(NCCc2ccccc2)C(=O)c2ccccc2C1=O	-84
COC(=O)Nc1ccc(Oc2ccccc2)cc1	-46
CC(C)(CO)CNc1ccn2nccc2n1	-43
CC1(C)OC(=O)C(=Cc2ccc[nH]2)C(=O)O1	-40
COc1ccc(COc2cc(-c3cccc(OC)c3)nc3ccc(NC(=O)c4cccnc4)cc23)cc1	53*
Cc1ccccc1-n1nnnc1Sc1nnnn1-c1ccccc1	-46
N#Cc1cccc(-c2ccc(C3[C@@H]4CN(Cc5ccccc5F)C[C@H]3N4)cc2)c1 (stereo partly specified)	-48
c1ccc(-c2cc(-c3ccccc3)n3ncnc3n2)cc1	-45
